Results published in ChEMBL document CHEMBL1152456, “A MurF inhibitor that disrupts cell wall biosynthesis in Escherichia coli” (Antimicrob Agents Chemother, 2007).
Converted amounts (≈) assume the structure as drawn. The source made the active and inactive calls. The rule behind the calls is not given here. Positions of bridges follow the written chain, without caps; N, C: chain ends. Non-standard residues stand in square brackets, D forms with d. Residues, ends and D or L forms follow the SMILES beside them. Dab = NCC[C@H](N)C(=O)O

How the values were obtained:
[1] = system: Escherichia coli; assay: Antibacterial activity against Escherichia coli NovaBlue by CLSI broth microdilution method; assay type: functional
Outline: (§1)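 MICs by CLSI broth microdilution in cation-adjusted Mueller-Hinton broth. Strains came from ATCC or an in-house collection; NovaBlue was purchased.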

[2] = system: Escherichia coli; assay: Antibacterial activity against LPS-deffective Escherichia coli OC2530 by CLSI broth microdilution method; assay type: functional; outline: as §1
[3] = system: Staphylococcus aureus; assay: Antibacterial activity against Staphylococcus aureus ATCC 29213 by CLSI broth microdilution method; assay type: functional; outline: as §1
[4] = system: Escherichia coli; assay: Antibacterial activity against Escherichia coli ATCC 25922 by CLSI broth microdilution method; assay type: functional; outline: as §1
[5] = system: Escherichia coli; assay: Bactericidal activity against LPS-deffective Escherichia coli OC2530 assessed as log reduction in CFU at 2 times MIC after 30 mins relative to control; assay type: functional
Outline: (§2)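 Killing. OC2530 at mid-log treated with 2x MIC compound. Aliquots taken from replicate Bioscreen wells at set times, serially diluted in PBS, spiral-plated and colonies counted. Mean ± SD of two independent experiments.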

[6] = system: Escherichia coli; assay: Inhibition of Escherichia coli OC2530 MurF assessed as ratio of UDP-MurNAc-tripeptide/UDP-MurNAc-pentapeptide level at 2 times MIC after 30 mins by HPLC
Outline: (§3)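 UDP-precursor pools. 125 ml OC2530 cultures at A600 0.3 treated with 2x MIC compound or DMSO for 30 min. Cells chilled, washed in cold 0.9% NaCl and lysed in cold 5% trichloroacetic acid 30 min on ice. Supernatants ether-extracted six times. UDP-MurNAc-tripeptide and -pentapeptide purified and quantitated. One representative of two independent experiments.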

[7] = system: Escherichia coli; assay: Antibacterial activity against mid-log culture of LPS-deffective Escherichia coli OC2530 assessed as cell lysis at 2 times MIC by optical density study; assay type: functional, organism-based
Outline: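 Growth curve. E. coli OC2530 grown with aeration to mid-log (A600 0.3), compound added at 2x MIC final. Samples transferred at once to replicate Bioscreen wells, 37°C with continuous shaking, A580 read every 15 min; 10 wells per culture.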

[8] = system: Enterococcus faecium; assay: Antibacterial activity against Enterococcus faecium OC3312 by CLSI broth microdilution method; assay type: functional; outline: as §1
[9] = system: Escherichia coli; assay: Antibacterial activity against LPS-deffective Escherichia coli OC2530 by CLSI broth microdilution method in presence of permeabilizer polymyxin B nonapeptide; assay type: functional
[10] = system: Escherichia coli; assay: Bactericidal activity against LPS-deffective Escherichia coli OC2530 assessed as log reduction in CFU at 2 times MIC after 3 hrs relative to control; assay type: functional; outline: as §2
[11] = system: Staphylococcus aureus; assay: Antibacterial activity against Staphylococcus aureus OC4172 by CLSI broth microdilution method; assay type: functional; outline: as §1
[12] = system: Escherichia coli; assay: Antibacterial activity against Escherichia coli OC2605 by CLSI broth microdilution method; assay type: functional
Outline: (§4)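 Broth microdilution MIC following CLSI method, in cation-adjusted Mueller-Hinton broth; strains from ATCC or the company strain collection.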

[13] = system: Escherichia coli; assay: Antibacterial activity against Escherichia coli OC9040 by CLSI broth microdilution method; assay type: functional; outline: as §1
[14] = system: Escherichia coli; assay: Antibacterial activity against Escherichia coli ATCC 25922 by CLSI broth microdilution method in presence of permeabilizer polymyxin B nonapeptide; assay type: functional; outline: as §1
[15] = system: Enterococcus faecalis; assay: Antibacterial activity against Enterococcus faecalis ATCC 29212 by CLSI broth microdilution method; assay type: functional; outline: as §1
[16] = system: Escherichia coli; assay: Antibacterial activity against LPS-deffective Escherichia coli OC2530 assessed as cell lysis at 2 times MIC by colony forming assay; assay type: functional, organism-based
[17] = system: Staphylococcus aureus; assay: Antibacterial activity against methicillin-resistant Staphylococcus aureus COL OC3726 by CLSI broth microdilution method; assay type: functional; outline: as §4
[18] = system: Pseudomonas aeruginosa; assay: Antibacterial activity against Pseudomonas aeruginosa ATCC 27853 by CLSI broth microdilution method; assay type: functional; outline: as §1
[19] = system: Staphylococcus aureus; assay: Antibacterial activity against methicillin-resistant Staphylococcus aureus OC2878 by CLSI broth microdilution method; assay type: functional; outline: as §4
[20] = system: Escherichia coli; assay: Antibacterial activity against Escherichia coli NovaBlue by CLSI broth microdilution method in presence of permeabilizer polymyxin B nonapeptide; assay type: functional; outline: as §1
[21] = Binding affinity to Escherichia coli MurF by HTS assay in presence of ATP
[22] = system: Escherichia coli; assay: Binding affinity to Escherichia coli MurF assessed as increase in enzyme melting temperature by thermofluor analysis in presence of ATP
Outline: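 ThermoFluor thermal shift binding assay on E. coli MurF run in the presence of ATP; read-out is the change in Tm.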

[23] = Binding affinity to Escherichia coli MurF by HTS assay in absence of ATP
[24] = Inhibition of Escherichia coli MurF assessed as appearance of UDP-MurNAc-pentapeptide product by HPLC
Outline: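 HPLC assay of E. coli MurF. Enzyme at 4 nM final in 100 mM Tris-Cl pH 8.5, 5 mM ATP, 300 mM NaCl, preincubated 10 min at room temperature with compound or DMSO. D-Ala-D-Ala and a completed Mpl reaction supplying UDP-MurNAc-tripeptide were then added. Reaction ran 15 min at 37°C and was stopped with trifluoroacetic acid. Pentapeptide and tripeptide peaks were quantified by HPLC to give IC50.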

[25] = system: Escherichia coli; assay: Ratio of Kd for Escherichia coli MurF in absence of ATP to Kd for Escherichia coli MurF in presence of ATP
[26] = system: Escherichia coli; assay: Effect on muropeptide composition in LPS-deffective Escherichia coli OC2530 assessed as decrease in UDP-MurNAc-pentapeptide level at 2 times MIC after 30 mins relative to control; assay type: functional; parameters: scale not given: the % may be the effect or the level left; outline: as §3
[27] = system: Escherichia coli; assay: Effect on muropeptide composition in LPS-deffective Escherichia coli OC2530 assessed as increase in UDP-MurNAc-tripeptide level at 2 times MIC after 30 mins relative to control; assay type: functional; outline: as §3

For `CC(C)C[C@@H]1NC(=O)[C@@H](Cc2ccccc2)NC(=O)[C@H](CCN)NC(=O)[C@@H](NC(=O)[C@H](CCN)NC(=O)[C@@H](N)[C@@H](C)O)CCNC(=O)[C@H]([C@@H](C)O)NC(=O)[C@H](CCN)NC(=O)[C@H](CCN)NC1=O` [POLYMYXIN B NONAPEPTIDE] (H-T[Dab][Dab][Dab][dF]L[Dab][Dab]T; lactam 3-C), the MIC [1] was 25 µg/mL (≈ 26 µM), the MIC [2] was 6.2 µg/mL (≈ 6.44 µM) and the MIC [3] was 50 µg/mL (≈ 51.9 µM).

In the case of `N[C@@H]1CONC1=O` [CYCLOSERINE], the MIC [4] is reported as 32 µg/mL (≈ 313 µM), the Activity [5] is reported as 0.5 and the Ratio [6] is reported as 30.3. For the same molecule, the Activity [7] was “Active”, the MIC [8] was 64 µg/mL (≈ 627 µM) and the MIC [9] was 64 µg/mL. For the same molecule, the Activity [10] was over 5, the MIC [11] was 32 µg/mL (≈ 313 µM) and the MIC [12] was 16 µg/mL (≈ 157 µM). The MIC [1] was 64 µg/mL (≈ 627 µM), the MIC [2] was 64 µg/mL (≈ 627 µM) and the MIC [13] was 32 µg/mL (≈ 313 µM). For the same molecule, the MIC [14] was 32 µg/mL, the MIC [15] was 128 µg/mL (≈ 1250 µM) and the Activity [16] was “Active”. The MIC [17] was 32 µg/mL (≈ 313 µM), the MIC [18] was over 128 µg/mL and the MIC [19] was 64 µg/mL (≈ 627 µM). It also gave an MIC [3] of 32 µg/mL (≈ 313 µM) and an MIC [20] of 64 µg/mL.

Work on `Cc1ccc(C(NC(=O)c2ccccc2)c2ccc3cccnc3c2O)cc1` (stereo unspecified) yielded a Kd [21] of 20 µM, a Ratio [6] of 0.02 and a ΔTm [22] of 2.41 °C. For the same molecule, the MIC [2] was 32 µg/mL (≈ 86.9 µM), the Kd [23] was 33 µM and the IC50 [24] was 0.87 µM. It also gave an MIC [3] of 32 µg/mL (≈ 86.9 µM).

Work on `COc1ccc(C(=O)NC(c2ccc(OC)c(OC)c2)c2cc(Cl)c3cccnc3c2O)cc1` (stereo unspecified) yielded a ΔTm [22] of 0.74 °C, an MIC [2] of over 64 µg/mL and an IC50 [24] of 25 µM. It also gave an MIC [3] of over 64 µg/mL.

For `O=C(NC(c1ccc2c(c1)OCO2)c1ccc2cccnc2c1O)c1ccccc1` (stereo unspecified), the Kd [21] was 12 µM, the ΔTm [22] was 1.74 °C and the Ratio [25] was 4. It also gave an MIC [2] of 32 µg/mL (≈ 80.3 µM), a Kd [23] of 50 µM and an IC50 [24] of 0.44 µM. The MIC [3] was 32 µg/mL (≈ 80.3 µM).

`COc1cccc(C(=O)NC(c2ccccc2OC)c2cc(Cl)c3cccnc3c2O)c1` (stereo unspecified) gave a Kd [21] of 14 µM, a ΔTm [22] of 2.2 °C and an MIC [2] of over 32 µg/mL. For the same molecule, the Kd [23] was 10 µM, the IC50 [24] was 1.9 µM and the MIC [3] was over 32 µg/mL.

With `O=C(NC(c1ccccc1F)c1ccc2cccnc2c1O)c1ccccc1` (stereo unspecified) the Kd [21] was 20 µM, the ΔTm [22] was 3.35 °C and the MIC [2] was 16 µg/mL (≈ 43 µM). The Kd [23] was 20 µM, the IC50 [24] was 0.8 µM and the MIC [3] was 32 µg/mL (≈ 85.9 µM).

`O=C(Nc1ccc(F)cc1)OC(CCN1CCC(O)(c2ccc(Cl)cc2)CC1)c1ccccc1` (stereo unspecified) showed an MIC [4] of over 32 µg/mL, an Activity [26] of 50% and an Activity [5] of 1. For the same molecule, the Activity [7] was “Active”, the MIC [8] was 16 µg/mL (≈ 33.1 µM) and the MIC [9] was 4 µg/mL. For the same molecule, the Activity [10] was 5, the MIC [11] was 8 µg/mL (≈ 16.6 µM) and the MIC [12] was over 32 µg/mL. The MIC [1] was over 64 µg/mL, the MIC [2] was 8 µg/mL (≈ 16.6 µM) and the “fold change (FC)” value [27] was 15. The MIC [13] was over 32 µg/mL, the MIC [14] was 16 µg/mL and the MIC [15] was 16 µg/mL (≈ 33.1 µM). The Activity [16] was “Active”, the MIC [17] was 16 µg/mL (≈ 33.1 µM) and the MIC [18] was over 32 µg/mL. It also gave an IC50 [24] of 26 µM, an MIC [19] of 16 µg/mL (≈ 33.1 µM) and an MIC [3] of 16 µg/mL (≈ 33.1 µM). For the same molecule, the MIC [20] was 16 µg/mL.

Work on `COc1cccc(C(=O)NC(c2ccc3c(c2)OCO3)c2cc(Cl)c3cccnc3c2O)c1` (stereo unspecified) yielded a Kd [21] of 4.5 µM, a ΔTm [22] of 1.59 °C and an MIC [2] of over 32 µg/mL. It also gave a Kd [23] of 3.3 µM, an IC50 [24] of 0.75 µM and an MIC [3] of over 32 µg/mL.

For `COc1cccc(C(=O)NC(/C=C/c2ccccc2)c2cc(Cl)c3cccnc3c2O)c1` (stereo unspecified), the Kd [21] was 10 µM, the ΔTm [22] was 1.81 °C and the MIC [2] was over 32 µg/mL. For the same molecule, the Kd [23] was 3.3 µM, the IC50 [24] was 1.25 µM and the MIC [3] was over 32 µg/mL.

With `COc1ccc(C(NC(=O)c2cccc(OC)c2)c2cc(Cl)c3cccnc3c2O)cc1` (stereo unspecified) the Kd [21] was 11 µM, the ΔTm [22] was 1.82 °C and the MIC [2] was over 32 µg/mL. The Kd [23] was 2.5 µM, the IC50 [24] was 0.33 µM and the MIC [3] was over 32 µg/mL.

For `COc1ccc(C(NC(=O)c2ccccc2)c2ccc3cccnc3c2O)cc1OC` (stereo unspecified), the Kd [21] was 14 µM, the Ratio [6] was 0.04 and the ΔTm [22] was 2.86 °C. The Ratio [25] was 4, the MIC [2] was 8 µg/mL (≈ 19.3 µM) and the Kd [23] was 100 µM. It also gave an IC50 [24] of 16 µM and an MIC [3] of 32 µg/mL (≈ 77.2 µM).
